# Source: ChEMBL document CHEMBL2331408, “Discovery and structure-activity relationships of pyrrolone antimalarials” (J Med Chem, 2013)
# What was measured:
# [1] = (§1) Intrinsic clearance in mouse liver microsomes at 1 uM by LC/MS analysis; assay type: ADME, Microsome; details: liver microsomes, read-out: CLH
# Method in brief: (§2)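 Mouse hepatic microsomes; in vitro intrinsic clearance from compound degradation during incubation, expressed as μL/min/mg.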
# [2] = Partition coefficient, log D of the compound at pH 7.4 by HPLC analysis; assay type: physicochemical; details: octanol/water
# Method in brief: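 LogD at pH 7.4 measured with a chromatographic gLogD technique.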
# [3] = Drug metabolism in mouse liver microsomes assessed as mono-oxygenation at 1 uM by LC/MS analysis; assay type: ADME, Microsome
# Liver [4] = experiment: as §1; assay type: ADME, Microsome; details: microsomes, 1 µM; method in brief: as §2
# [5] = Drug metabolism in mouse liver microsomes assessed as bis-oxygenation at 1 uM by LC/MS analysis; assay type: ADME, Microsome
# [6] = Drug metabolism in mouse liver microsomes assessed as morpholine ring cleavage at 1 uM by LC/MS analysis; assay type: ADME, Microsome
# [7] = Drug metabolism in mouse liver microsomes assessed as glucuronide metabolite formation at 1 uM by LC/MS analysis; assay type: ADME, Microsome
# [8] = Drug metabolism in mouse liver microsomes assessed as O-demethylation at 1 uM by LC/MS analysis; assay type: ADME, Microsome
# Liver microsomes [9] = experiment: Drug metabolism in rat liver microsomes at 1 uM by LC/MS analysis; assay type: ADME, Microsome
# [10] = Drug metabolism in mouse liver microsomes at 1 uM by LC/MS analysis; assay type: ADME, Microsome
# Liver microsomes [11] = experiment: Drug metabolism in human liver microsomes at 1 uM by LC/MS analysis; assay type: ADME, Microsome
# [12] = Plasma clearance in Sprague-Dawley rat at 1 mg/kg, iv; assay type: ADME, organism-based; parameters: dose 1 mg/kg, route intravenous
# Method in brief: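 Male Sprague–Dawley rats given a nominal 1 mg/kg iv dose as a solution in aqueous vehicle containing 40% (v/v) propylene glycol. Plasma concentration–time profiles were measured, with each profile the average of n = 2 rats. Plasma clearance was derived from the iv profile.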
# Rattus norvegicus [13] = experiment: Oral bioavailability in Sprague-Dawley rat at 19 mg/kg; assay type: ADME, organism-based; details: in vivo
# [14] = Cmax in Sprague-Dawley rat at 19 mg/kg, po; assay type: ADME, organism-based; parameters: dose 19 mg/kg, route oral; details: in vivo
# [15] = Volume of distribution at steady state in Sprague-Dawley rat at 1 mg/kg, iv; assay type: ADME, organism-based; parameters: dose 1 mg/kg, route intravenous; details: in vivo, read-out: Vdss
# Method in brief: (§3)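 Male Sprague–Dawley rats, single iv dose as solution in aqueous vehicle with 40% (v/v) propylene glycol; serial plasma concentrations, profiles averaged from n = 2 rats; urine collected for unchanged drug. Half-life, steady-state volume of distribution and plasma clearance taken from plasma concentration–time profiles.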
# [16] = Apparent terminal half life in Sprague-Dawley rat at 1 mg/kg, iv; assay type: ADME, organism-based; parameters: dose 1 mg/kg, route intravenous; details: in vivo, read-out: betat1/2(app) (converted); method in brief: as §3
# Liver microsomes [17] = experiment: Intrinsic clearance in human liver microsomes at 1 uM by LC/MS analysis; assay type: ADME, Microsome
# Liver microsomes [18] = experiment: Intrinsic clearance in rat liver microsomes at 1 uM by LC/MS analysis; assay type: ADME, Microsome
# Liver microsomes [19] = experiment: Half life in rat liver microsomes; assay type: ADME, Microsome
# Liver [20] = experiment: Half life in mouse liver microsomes; assay type: ADME, Microsome
# Liver microsomes [21] = experiment: Half life in human liver microsomes; assay type: ADME, Microsome
# in vivo [22] = details: Sprague-Dawley, rat, po, 19 mg/kg
# [23] = Drug degradation assessed as reactivity with reduced glutathione ethyl ester; assay type: physicochemical
# Liver microsomes [24] = experiment: Drug metabolism in rat liver microsomes assessed as mono-oxygenation at 1 uM by LC/MS analysis; assay type: ADME, Microsome
# Rattus norvegicus [25] = experiment: Oral bioavailability in Sprague-Dawley rat at 20 mg/kg; assay type: ADME, organism-based; details: in vivo
# Rattus norvegicus [26] = experiment: Bioavailability in Sprague-Dawley rat at 19 mg/kg, ip; assay type: ADME, organism-based; details: in vivo
# [27] = Volume of distribution at steady state in Sprague-Dawley rat at […], iv; assay type: ADME, organism-based; parameters: dose 4.5 mg/kg, route intravenous; details: in vivo, read-out: Vdss
# [28] = Cmax in Sprague-Dawley rat at 19 mg/kg, ip; assay type: ADME, organism-based; parameters: dose 19 mg/kg, route intraperitoneal; details: in vivo
# [29] = Cmax in Sprague-Dawley rat at 20 mg/kg, po; assay type: ADME, organism-based; parameters: dose 20 mg/kg, route oral; details: in vivo
# [30] = Drug excretion in Sprague-Dawley rat urine at 19 mg/kg, ip; assay type: ADME, organism-based; parameters: dose 19 mg/kg, route intraperitoneal; details: read-out: Drug excretion
# Method in brief: (§4)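 Male Sprague–Dawley rats, nominal 20 mg/kg (19 mg/kg actual ip), given po as an aqueous HPMC suspension or ip as a suspension in aqueous vehicle with 10% DMSO; percentage of the dose excreted unchanged in urine was measured; n = 2 rats per profile.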
# [31] = Plasma clearance in Sprague-Dawley rat at […], iv; assay type: ADME, organism-based; parameters: dose 4.5 mg/kg, route intravenous
# [32] = Drug excretion in Sprague-Dawley rat urine at […], iv; assay type: ADME, organism-based; parameters: dose 4.5 mg/kg, route intravenous; details: read-out: Drug excretion
# [33] = Drug excretion in Sprague-Dawley rat urine at 20 mg/kg, po; assay type: ADME, organism-based; parameters: dose 20 mg/kg, route oral; details: read-out: Drug excretion; method in brief: as §4
# [34] = Apparent terminal half life in Sprague-Dawley rat at 19 mg/kg, ip; assay type: ADME, organism-based; parameters: dose 19 mg/kg, route intraperitoneal; details: in vivo, read-out: betat1/2(app) (converted)
# [35] = Apparent terminal half life in Sprague-Dawley rat at 20 mg/kg, po; assay type: ADME, organism-based; parameters: dose 20 mg/kg, route oral; details: in vivo, read-out: betat1/2(app) (converted)
# [36] = Apparent terminal half life in Sprague-Dawley rat at […], iv; assay type: ADME, organism-based; parameters: dose 4.5 mg/kg, route intravenous; details: in vivo, read-out: betat1/2(app) (converted)
# [37] = Drug excretion in iv dosed rat urine assessed as glutathione adduct level; assay type: ADME, organism-based; details: in vivo
# in vivo [38] = details: Sprague-Dawley, rat, ip, 19 mg/kg
# in vivo [39] = details: Sprague-Dawley, rat, po, 20 mg/kg
smiles,measurement,setting,value
CCOC(=O)C1=C(O)/C(=C\c2cc(C)n(-c3ccc(F)cc3)c2C)N=C1C,microsomal CLint at 1 µM,[1],94 µL/min/mg
same,logD,[2],2.9
same,Drug metabolism,[3],Active
CCOC(=O)C1=C(C)N/C(=C/c2cc(C)n(-c3cc(OC)c(OC)c(OO)c3)c2C)C1=O,microsomal CLint at 1 µM,[1],63 µL/min/mg
same,logD,[2],2.6
CCOC(=O)C1=C(C)N/C(=C/c2cc(C)n(-c3cccc(OC)c3)c2C)C1=O,Microsomal intrinsic clearance (CLint),Liver [4],150 µL/min/mg
same,logD,[2],2.9
CCOC(=O)C1=C(C)N/C(=C/c2cc(C)n(-c3ccc(SC(F)(F)F)cc3)c2C)C1=O,Microsomal intrinsic clearance (CLint),Liver [4],76 µL/min/mg
same,Drug metabolism,[3],Active
CCOC(=O)C1=C(C)N/C(=C/c2cc(C)n(-c3ccc(S(=O)(=O)C(F)(F)F)cc3)c2C)C1=O,Microsomal intrinsic clearance (CLint),Liver [4],58 µL/min/mg
CCOC(=O)C1=C(C)N/C(=C/c2cc(C)n(-c3ccc(SC)cc3)c2C)C1=O,Microsomal intrinsic clearance (CLint),Liver [4],66 µL/min/mg
same,Drug metabolism,[3],Active
CCOC(=O)C1=C(C)N/C(=C/c2cc(C)n(-c3ccncc3)c2C)C1=O,Microsomal intrinsic clearance (CLint),Liver [4],61 µL/min/mg
same,logD,[2],3.2
same,Drug metabolism,[5],Active
same,Drug metabolism,[3],Active
CCOC(=O)C1=C(C)N/C(=C/c2cc(C)n(-c3cccnc3)c2C)C1=O,Microsomal intrinsic clearance (CLint),Liver [4],82 µL/min/mg
same,logD,[2],2.1
CCOC(=O)C1=C(C)N/C(=C/c2cc(C)n(-c3ccc(N4CCOCC4)cc3)c2C)C1=O,Microsomal intrinsic clearance (CLint),Liver [4],31 µL/min/mg
same,logD,[2],3.3
same,Drug metabolism,[6],Active
CCOC(=O)C1=C(C)N/C(=C/c2cc(C)n(Cc3ccc(C(F)(F)F)cc3)c2C)C1=O,Microsomal intrinsic clearance (CLint),Liver [4],100 µL/min/mg
CCOC(=O)C1=C(C)N/C(=C/c2cc(C)n(-c3ccc(CN4CCCCC4)cc3)c2C)C1=O,Microsomal intrinsic clearance (CLint),Liver [4],60 µL/min/mg
same,logD,[2],8.5
CCOC(=O)C1=C(C)N/C(=C/c2cc(C)n(-c3ccc(CN4CCOCC4)cc3)c2C)C1=O,Microsomal intrinsic clearance (CLint),Liver [4],56 µL/min/mg
same,logD,[2],6.7
CCOC(=O)C1=C(C)N/C(=C/c2cc(C)n(-c3ccc(CN(C)C)cc3)c2C)C1=O,Microsomal intrinsic clearance (CLint),Liver [4],31 µL/min/mg
same,logD,[2],8.3
CCOC(=O)C1=C(C)N/C(=C/c2ccn(-c3ccccc3C(F)(F)F)c2)C1=O,Microsomal intrinsic clearance (CLint),Liver [4],160 µL/min/mg
CCOC(=O)C1=C(C)N/C(=C/c2ccn(-c3ccc(C(F)(F)F)cc3)c2)C1=O,Microsomal intrinsic clearance (CLint),Liver [4],140 µL/min/mg
same,Drug metabolism,[3],Active
CCOC(=O)C1=C(C)N/C(=C/c2cc(CC)n(-c3ccccc3C(F)(F)F)c2CC)C1=O,Microsomal intrinsic clearance (CLint),Liver [4],140 µL/min/mg
same,Drug metabolism,[3],Active
CC1=C(C(=O)OC(C)(C)C)C(=O)/C(=C\c2cc(C)n(-c3ccccc3C(F)(F)F)c2C)N1,Microsomal intrinsic clearance (CLint),Liver [4],86 µL/min/mg
same,Drug metabolism,[5],Active
same,Drug metabolism,[3],Active
CC1=C(C(=O)OCc2ccccc2)C(=O)/C(=C\c2cc(C)n(-c3ccccc3C(F)(F)F)c2C)N1,Microsomal intrinsic clearance (CLint),Liver [4],560 µL/min/mg
CC1=C(C(=O)O)C(=O)/C(=C\c2cc(C)n(-c3ccccc3C(F)(F)F)c2C)N1,Microsomal intrinsic clearance (CLint),Liver [4],22 µL/min/mg
same,logD,[2],5.8
same,Drug metabolism,[7],Active
CC1=CC(=O)/C(=C\c2cc(C)n(-c3ccccc3C(F)(F)F)c2C)N1,Microsomal intrinsic clearance (CLint),Liver [4],23 µL/min/mg
CC1=C(C(N)=O)C(=O)/C(=C\c2cc(C)n(-c3ccccc3C(F)(F)F)c2C)N1,Drug metabolism,[3],Active
CCOC(=O)C1=C(C)N/C(=C/c2cc(C)n(-c3ccc(Cl)cc3)c2C)C1=O,Microsomal intrinsic clearance (CLint),Liver [4],72 µL/min/mg
same,logD,[2],3.4
CCOC(=O)C1=C(C)N/C(=C/c2cc(C)n(-c3ccc(Br)cc3)c2C)C1=O,Microsomal intrinsic clearance (CLint),Liver [4],62 µL/min/mg
same,logD,[2],3.4
CCOC(=O)C1=C(C)N/C(=C/c2cc(C)n(-c3ccc(OC)cc3)c2C)C1=O,Microsomal intrinsic clearance (CLint),Liver [4],54 µL/min/mg
same,logD,[2],3
same,Drug metabolism,[3],Active
CCOC(=O)C1=C(C)N/C(=C/c2cc(C)n(-c3ccc(N(C)C)cc3)c2C)C1=O,Microsomal intrinsic clearance (CLint),Liver [4],56 µL/min/mg
same,logD,[2],3.4
same,Drug metabolism,[8],Active
CCOC(=O)C1=C(C)N/C(=C/c2cc(C)n(-c3ccc(C(F)(F)F)cc3)c2C)C1=O,Microsomal intrinsic clearance (CLint),Liver [4],53 µL/min/mg
same,logD,[2],3.4
same,Drug metabolism,Liver microsomes [9],Not Active
same,Drug metabolism,[10],Not Active
same,Drug metabolism,Liver microsomes [11],Not Active
same,clearance,[12],22 mL/min/kg
same,F,Rattus norvegicus [13],4%
same,Cmax,[14],190 nM
same,Vd,[15],19 L/kg
same,half-life,[16],87 h
same,CLH,Liver microsomes [17],49 µL/min/mg
same,CLH,Liver microsomes [18],31 µL/min/mg
same,t1/2,Liver microsomes [19],0.933 h
same,t1/2,Liver [20],0.548 h
same,t1/2,Liver microsomes [21],0.583 h
same,Tmax,in vivo [22],1.67 h
CCOC(=O)C1=C(C)N/C(=C/c2cc(C)n(-c3cccc(C(F)(F)F)c3)c2C)C1=O,Microsomal intrinsic clearance (CLint),Liver [4],97 µL/min/mg
same,logD,[2],3.4
CCOC(=O)C1=C(C)N/C(=C/c2cc(C)n(-c3ccc(F)cc3F)c2C)C1=O,Microsomal intrinsic clearance (CLint),Liver [4],77 µL/min/mg
same,logD,[2],3
same,Drug metabolism,[3],Active
CCOC(=O)C1=C(C)N/C(=C/c2cc(C)n(-c3ccccc3C(F)(F)F)c2C)C1=O,logD,[2],3.3
same,Stability,[23],Stable
same,Drug metabolism,[10],Not Active
same,Drug metabolism,Liver microsomes [24],Active
same,Drug metabolism,Liver microsomes [11],Not Active
same,F,Rattus norvegicus [25],6%
same,F,Rattus norvegicus [26],45.7%
same,Vd,[27],13 L/kg
same,Cmax,[28],3300 nM
same,Cmax,[29],110 nM
same,dose excreted,[30],0.01%
same,clearance,[31],73 mL/min/kg
same,dose excreted,[32],0.05%
same,dose excreted,[33],0.08%
same,half-life,[34],9.1 h
same,half-life,[35],7.9 h
same,half-life,[36],12 h
same,Drug excretion,[37],Not Active
same,Drug metabolism,[3],Active
same,CLH,Liver microsomes [17],30 µL/min/mg
same,CLH,Liver microsomes [18],40 µL/min/mg
same,t1/2,Liver microsomes [19],0.733 h
same,t1/2,Liver microsomes [21],0.967 h
same,Tmax,in vivo [38],0.25 h
same,Tmax,in vivo [39],3.33 h
